Values after ≈ are worked out from the molar mass of the structure shown.
Assays:
Liver microsome [1] = test: Metabolic stability in human liver microsomes assessed as compound remaining after 30 mins; format: ADME; conditions: 0.5 h
Outline: (§1)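 One-point microsomal stability test: compound incubated 30 min with human, rat or mouse liver microsomes; percentage of parent remaining measured.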

[2] = Aqueous solubility of the compound at pH 2; format: physicochemical; conditions: buffer
Liver = test: Metabolic stability in mouse liver microsomes assessed as compound remaining after 30 mins; format: ADME; conditions: 0.5 h; outline: as §1
[3] = Aqueous solubility of the compound at pH 6.5; format: physicochemical; conditions: buffer
Liver microsome [4] = test: Metabolic stability in rat liver microsomes assessed as compound remaining after 30 mins; format: ADME; conditions: 0.5 h; outline: as §1
Plasmodium falciparum [5] = test: Antiplasmodial activity against Plasmodium falciparum NF54 by [3H]hypoxanthine incorporation assay; format: functional, organism-based
Outline: (§2)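 Modified [3H]-hypoxanthine incorporation assay on P. falciparum asexual cultures, chloroquine and artesunate as references in every run. IC50 values are means of ≥2 independent experiments; individual values mostly within 2-fold (maximum 3-fold).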

Plasmodium falciparum [6] = test: Antiplasmodial activity against Plasmodium falciparum K1 by [3H]hypoxanthine incorporation assay; format: functional, organism-based; outline: as §2
[7] = Plasma concentration in mouse infected with Plasmodium berghei ANKA at 50 mg/kg/day, po after 1 hr by HPLC analysis; format: ADME, organism-based; design: route oral
Outline: (§3)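 P. berghei-infected mice dosed orally at 50 mg/kg daily for 4 days; blood sampled 1, 4 and 24 h after the first dose and analysed by HPLC for drug levels.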

Plasmodium berghei = test: Antimalarial activity against Plasmodium berghei ANKA infected in mouse assessed as reduction in parasitemia at 50 mg/kg/day, po qd administered for 4 days relative to control; format: functional; design: Activity: scale not given: the % may be the effect or the level left
Outline: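 Mice (n = 3) infected with GFP-transfected P. berghei ANKA; compound in HPMC suspension vehicle given orally once daily at 4, 24, 48 and 72 h after infection. Blood collected day 4 (96 h post-infection); parasitemia by flow cytometry (detection limit 0.1%). Activity = difference in mean % parasitemia between control and treated groups, as % of control.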

[8] = target: Voltage-gated inwardly rectifying potassium channel KCNH2 (Homo sapiens, UniProt Q12809); test: Inhibition of human ERG channel by patch clamp technique
Sequence of Voltage-gated inwardly rectifying potassium channel KCNH2 (Q12809 whole entry): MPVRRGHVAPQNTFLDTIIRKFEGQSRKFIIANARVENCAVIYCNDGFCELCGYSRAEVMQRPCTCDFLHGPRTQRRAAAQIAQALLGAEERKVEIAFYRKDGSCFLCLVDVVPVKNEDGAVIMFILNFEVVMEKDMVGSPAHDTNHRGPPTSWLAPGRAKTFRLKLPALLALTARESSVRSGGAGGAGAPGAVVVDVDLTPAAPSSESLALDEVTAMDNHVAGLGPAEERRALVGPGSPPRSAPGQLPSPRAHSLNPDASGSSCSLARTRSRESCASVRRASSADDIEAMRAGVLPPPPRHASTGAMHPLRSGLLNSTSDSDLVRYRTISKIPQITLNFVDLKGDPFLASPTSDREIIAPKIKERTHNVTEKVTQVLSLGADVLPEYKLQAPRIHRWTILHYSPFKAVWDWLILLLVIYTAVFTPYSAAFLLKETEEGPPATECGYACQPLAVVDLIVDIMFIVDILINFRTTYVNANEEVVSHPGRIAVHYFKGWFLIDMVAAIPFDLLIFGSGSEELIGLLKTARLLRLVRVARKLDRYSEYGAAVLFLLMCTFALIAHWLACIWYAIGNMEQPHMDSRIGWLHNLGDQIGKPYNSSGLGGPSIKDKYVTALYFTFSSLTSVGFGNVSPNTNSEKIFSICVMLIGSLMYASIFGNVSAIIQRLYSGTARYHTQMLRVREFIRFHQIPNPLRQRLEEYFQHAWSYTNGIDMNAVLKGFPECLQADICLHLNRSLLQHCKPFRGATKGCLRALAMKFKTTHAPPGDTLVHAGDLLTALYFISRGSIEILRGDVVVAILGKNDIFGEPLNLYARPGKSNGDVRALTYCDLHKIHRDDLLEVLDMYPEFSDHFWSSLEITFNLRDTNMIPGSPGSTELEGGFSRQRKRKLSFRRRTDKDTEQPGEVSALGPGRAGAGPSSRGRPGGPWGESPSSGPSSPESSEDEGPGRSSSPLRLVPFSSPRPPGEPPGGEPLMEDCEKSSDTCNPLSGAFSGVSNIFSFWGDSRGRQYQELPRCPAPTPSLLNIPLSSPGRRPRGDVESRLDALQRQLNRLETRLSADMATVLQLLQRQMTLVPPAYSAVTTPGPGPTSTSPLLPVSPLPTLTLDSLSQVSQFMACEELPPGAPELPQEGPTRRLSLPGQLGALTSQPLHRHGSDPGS

[9] = Plasma concentration in mouse infected with Plasmodium berghei ANKA at 50 mg/kg/day, po after 4 hrs by HPLC analysis; format: ADME, organism-based; design: route oral; outline: as §3
CHO = test: Cytotoxicity against CHO cells; format: cell-based, Cricetulus griseus; conditions: chinese hamster
[10] = Selectivity index, ratio of IC50 for CHO cells to IC50 for Plasmodium falciparum; format: toxicity, cell-based; conditions: hamster, read-out: Ratio IC50
[11] = test system: CHO cells (Cricetulus griseus); test: Selectivity index, ratio of IC50 for Chinese hamster CHO cells to IC50 for Plasmodium falciparum
[12] = test system: CHO cells (Cricetulus griseus); test: Cytotoxicity against Chinese hamster CHO cells
[13] = Plasma concentration in mouse infected with Plasmodium berghei ANKA at 50 mg/kg/day, po after 24 hrs by HPLC analysis; format: ADME, organism-based; design: route oral; outline: as §3

Row | Stability (Liver microsome [1]) | solubility [2] [µM] | Stability (Liver) | solubility [3] [µM] | Stability (Liver microsome [4]) | IC50 (Plasmodium falciparum [5]) [nM] | IC50 (Plasmodium falciparum [6]) [nM] | concentration at 1 h [7] [nM] | concentration at 4 h [9] [nM] | concentration at 24 h [13] [nM] | SMILES | Activity (Plasmodium berghei) [%] | MSD (Plasmodium berghei) [days] | IC50 [8] [nM] | Activity (CHO) | selectivity ratio [10] | selectivity ratio [11] | Activity [12]
1 | Unstable | > 200 | Unstable | > 100 | Unstable |  |  |  |  |  | CS(=O)(=O)c1ccc(-c2cnc3ccc(-c4cccc(C(=O)NCCO)c4)nn23)cc1 |  |  |  |  |  |  | 
2 | Unstable | 188 (≈ 77.4 µg/mL) | Unstable | 157 (≈ 64.6 µg/mL) | Unstable | 39 | 36 | 590 | 490 |  | C[S+]([O-])c1cccc(-c2ccc3ncc(-c4ccc(S(C)(=O)=O)cc4)n3n2)c1 (stereo not given) | 99.8 | 14 | 4000 |  |  |  | 
3 |  |  |  |  |  |  |  |  |  |  | CS(=O)(=O)c1cccc(-c2ccc3ncc(-c4ccc(C(=O)O)cc4)n3n2)c1 |  |  |  | Non-toxic | > 1000 | > 1000 | Non-toxic
4 | Unstable | 205 (≈ 81.1 µg/mL) | Unstable | 192 (≈ 75.9 µg/mL) | Unstable | 35 | 30 | 2440 | 760 |  | C[S+]([O-])c1ccc(-c2cnc3ccc(-c4cccc([S+](C)[O-])c4)nn23)cc1 (stereo not given) | 99.8 | 25 | 12000 |  |  |  | 
5 |  | 5.4 (≈ 2.26 µg/mL) |  | < 5 |  | 45 | 26 |  |  |  | CS(=O)(=O)c1ccc(-c2cnc3ccc(-c4ccnc(C(F)(F)F)c4)nn23)cc1 |  |  |  | Non-toxic | > 1000 | > 1000 | Non-toxic
6 |  | < 5 |  | 183 (≈ 81.2 µg/mL) |  | 43 | 25 |  |  |  | O=S(=O)(c1cccc(-c2ccc3ncc(-c4ccc(-c5nnn[nH]5)cc4)n3n2)c1)C1CC1 | <40 | 4 | > 33000 |  |  |  | 
7 |  | 18 (≈ 8.18 µg/mL) |  | < 5 |  | 37 | 31 |  |  |  | CS(=O)(=O)c1cncc(-c2cnc3ccc(-c4cccc(S(=O)(=O)C5CC5)c4)nn23)c1 |  |  |  |  |  |  | 
8 | Stable | > 200 | Stable | 178 (≈ 84.8 µg/mL) | Stable | 6.5 |  |  |  |  | CS(=O)(=O)c1ccc(-c2cnc3ccc(-c4cccc(C(=O)N5CCC(O)CC5)c4)nn23)cc1 |  |  |  |  |  |  | 
9 |  | 52 (≈ 22.3 µg/mL) |  | 13 (≈ 5.58 µg/mL) |  | 808 | 610 |  |  |  | CS(=O)(=O)c1cncc(-c2ccc3ncc(-c4ccc(S(C)(=O)=O)nc4)n3n2)c1 |  |  |  |  |  |  | 
10 |  | 112 (≈ 42.2 µg/mL) |  | < 5 |  | 103 |  |  |  |  | C[S+]([O-])c1cccc(-c2ccc3ncc(-c4ccc(C(N)=O)cc4)n3n2)c1 (stereo not given) |  |  |  |  |  |  | 
11 |  | 6.3 (≈ 2.64 µg/mL) |  | < 5 |  | 1.5 | 1.2 |  |  |  | NC(=O)c1ccc(-c2cnc3ccc(-c4cccc(S(=O)(=O)C5CC5)c4)nn23)cc1 |  |  |  | Non-toxic | > 1000 | > 1000 | Non-toxic
12 | Stable |  | Stable |  | Stable |  |  |  |  |  | CS(=O)(=O)c1cccc(-c2ccc3ncc(-c4ccc(C(=O)N5CCNCC5)cc4)n3n2)c1 | <40 | 4 |  |  |  |  | 
13 |  | < 5 |  | < 5 |  | 96 | 82 |  |  |  | CS(=O)(=O)c1ccc(-c2cnc3ccc(-c4cncc(S(C)(=O)=O)c4)nn23)cc1 |  |  |  |  |  |  | 
14 |  | 174 (≈ 63.6 µg/mL) |  | 15 (≈ 5.48 µg/mL) |  | 69 | 55 |  |  |  | CS(=O)(=O)c1ccc(-c2cnc3ccc(-c4cncc(N)c4)nn23)cc1 |  |  |  |  |  |  | 
15 | Stable | > 200 | Stable | > 200 | Stable | 3 | 2.6 |  | < 10 | < 10 | CS(=O)(=O)c1ccc(-c2cnc3ccc(-c4cccc(S(=O)(=O)CCCN)c4)nn23)cc1 | <40 | 4 | > 33000 | Non-toxic | > 1000 | > 1000 | Non-toxic
16 |  | 183 (≈ 78.6 µg/mL) |  | 53 (≈ 22.8 µg/mL) |  | 636 | 473 |  |  |  | CS(=O)(=O)c1cncc(-c2ccc3ncc(-c4cncc(S(C)(=O)=O)c4)n3n2)c1 |  |  |  |  |  |  | 
17 |  | < 5 |  | < 5 |  | 3.3 | 2 |  |  |  | CS(=O)(=O)c1ccc(-c2cnc3ccc(-c4cccc(S(=O)(=O)C5CC5)c4)nn23)cn1 |  |  |  |  |  |  | 
18 | Unstable | 166 (≈ 82.6 µg/mL) | Unstable | 162 (≈ 80.6 µg/mL) | Unstable | 14 | 8.8 |  |  |  | CS(=O)(=O)c1cccc(-c2ccc3ncc(-c4ccc(S(=O)(=O)N5CCNCC5)cc4)n3n2)c1 |  |  |  |  |  |  | 
19 |  | 192 (≈ 70.2 µg/mL) |  | < 5 |  | 23 | 19 |  |  |  | CS(=O)(=O)c1cccc(-c2ccc3ncc(-c4ccc(N)nc4)n3n2)c1 |  |  |  |  |  |  | 
20 | Stable | > 200 | Stable | 180 (≈ 84.7 µg/mL) | Stable | 11 | 9.4 |  |  |  | CS(=O)(=O)c1cccc(-c2ccc3ncc(-c4ccc(S(=O)(=O)CCCN)cc4)n3n2)c1 |  |  |  | Non-toxic | > 1000 | > 1000 | Non-toxic
21 |  | < 5 |  | < 5 |  | 1050 |  |  |  |  | CS(=O)(=O)c1ccc(-c2cnc3ccc(-c4cncc(C(F)(F)F)c4)nn23)cc1 |  |  |  |  |  |  | 
22 | Stable | 207 (≈ 85.2 µg/mL) | Stable | 98 (≈ 40.3 µg/mL) | Stable | 6.5 |  |  |  |  | C[S+]([O-])c1ccc(-c2cnc3ccc(-c4cccc(S(C)(=O)=O)c4)nn23)cc1 (stereo not given) | 99.7 | 14 |  |  |  |  | 
23 |  | 190 (≈ 86.9 µg/mL) |  | 8.6 (≈ 3.93 µg/mL) |  | 2.2 |  |  |  |  | CS(=O)(=O)c1ccc(-c2cnc3ccc(-c4cccc(S(=O)(=O)CCO)c4)nn23)cc1 |  |  |  |  |  |  | 
24 |  | < 5 |  | < 5 |  | 12 | 9.9 |  |  |  | CS(=O)(=O)c1cccc(-c2ccc3ncc(-c4ccc(S(C)(=O)=O)nc4)n3n2)c1 |  |  |  |  |  |  | 
25 |  | < 5 |  | < 5 |  | 662 | 484 |  |  |  | CS(=O)(=O)c1cncc(-c2ccc3ncc(-c4ccc(S(=O)(=O)C5CC5)cc4)n3n2)c1 |  |  |  |  |  |  | 
26 | Stable | 191 (≈ 88.3 µg/mL) | Stable | 177 (≈ 81.9 µg/mL) | Stable | 18 | 21 |  | < 10 | < 10 | CS(=O)(=O)c1cccc(-c2ccc3ncc(-c4ccc(C(=O)N5CCC(O)C5)cc4)n3n2)c1 (stereo not given) | <40 | 4 | > 33000 |  |  |  | 
27 |  | 16 (≈ 6.86 µg/mL) |  | < 5 |  | 58 | 42 |  |  |  | CS(=O)(=O)c1cccc(-c2ccc3ncc(-c4cncc(S(C)(=O)=O)c4)n3n2)c1 |  |  |  |  |  |  | 
